Molecules are shown by their SMILES.

A word on the inhibition: it is the drop in the measured response relative to a control, in per cent.

The target in experiment [1] is Tyrosine-protein kinase ABL1 (Homo sapiens, UniProt P00519). The experiment can be described thus: Inhibition of ABL at 30 uM by microfluidic mobility shift assay. In short, it runs like this: (§1)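 Single-concentration screen, singlicate, 30 uM final (diluted from 1 mM DMSO solutions), fluorescently tagged peptide substrate appropriate to each kinase, ATP at apparent Km for each protein. Phosphorylated and unphosphorylated peptides separated electrophoretically; conversion is the phosphorylated peak area over the sum of both peaks. No-inhibitor and no-ATP controls; H89 reference on each plate.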
Chain of Tyrosine-protein kinase ABL1 (P00519 whole entry): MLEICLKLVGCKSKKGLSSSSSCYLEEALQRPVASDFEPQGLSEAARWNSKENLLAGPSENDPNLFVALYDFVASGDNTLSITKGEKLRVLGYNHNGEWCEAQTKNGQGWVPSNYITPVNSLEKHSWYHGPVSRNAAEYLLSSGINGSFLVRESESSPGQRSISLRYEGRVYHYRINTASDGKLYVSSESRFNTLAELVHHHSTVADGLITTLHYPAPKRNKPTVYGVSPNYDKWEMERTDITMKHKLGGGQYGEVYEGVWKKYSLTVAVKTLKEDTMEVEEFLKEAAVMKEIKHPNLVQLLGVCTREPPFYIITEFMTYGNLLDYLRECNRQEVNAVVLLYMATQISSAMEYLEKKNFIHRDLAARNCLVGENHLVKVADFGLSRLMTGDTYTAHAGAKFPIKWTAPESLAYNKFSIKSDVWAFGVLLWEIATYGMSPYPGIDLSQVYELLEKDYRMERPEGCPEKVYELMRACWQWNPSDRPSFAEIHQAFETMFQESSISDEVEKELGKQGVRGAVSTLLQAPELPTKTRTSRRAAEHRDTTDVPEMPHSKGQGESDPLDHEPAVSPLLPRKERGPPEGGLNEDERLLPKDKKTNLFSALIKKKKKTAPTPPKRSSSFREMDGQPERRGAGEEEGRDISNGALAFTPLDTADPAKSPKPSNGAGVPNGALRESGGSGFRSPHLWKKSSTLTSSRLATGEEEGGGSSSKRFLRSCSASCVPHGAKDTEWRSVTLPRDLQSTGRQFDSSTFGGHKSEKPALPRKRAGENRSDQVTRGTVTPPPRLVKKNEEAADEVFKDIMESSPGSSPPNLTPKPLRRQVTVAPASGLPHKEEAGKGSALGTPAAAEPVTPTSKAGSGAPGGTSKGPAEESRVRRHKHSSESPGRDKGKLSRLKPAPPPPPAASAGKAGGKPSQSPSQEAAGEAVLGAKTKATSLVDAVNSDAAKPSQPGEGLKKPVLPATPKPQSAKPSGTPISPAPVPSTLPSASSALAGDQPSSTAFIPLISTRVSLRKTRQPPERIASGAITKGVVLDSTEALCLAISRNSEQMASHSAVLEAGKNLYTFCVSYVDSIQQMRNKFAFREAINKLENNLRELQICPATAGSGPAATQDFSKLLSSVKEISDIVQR

The target of experiment [2] is Mitogen-activated protein kinase 1 (Homo sapiens) (UniProt P28482). Description: Inhibition of ERK2 at 30 uM by microfluidic mobility shift assay. In outline:
as §1

The target of experiment [3] is RAC-beta serine/threonine-protein kinase (Homo sapiens) (UniProt P31751). Description: Inhibition of AKT2 at 30 uM by microfluidic mobility shift assay. In short, it runs like this:
as §1

The target of experiment [4] is T1, Serine/threonine-protein kinase D2 (Homo sapiens) (UniProt Q9BZL6).
T1 sequence (whole entry): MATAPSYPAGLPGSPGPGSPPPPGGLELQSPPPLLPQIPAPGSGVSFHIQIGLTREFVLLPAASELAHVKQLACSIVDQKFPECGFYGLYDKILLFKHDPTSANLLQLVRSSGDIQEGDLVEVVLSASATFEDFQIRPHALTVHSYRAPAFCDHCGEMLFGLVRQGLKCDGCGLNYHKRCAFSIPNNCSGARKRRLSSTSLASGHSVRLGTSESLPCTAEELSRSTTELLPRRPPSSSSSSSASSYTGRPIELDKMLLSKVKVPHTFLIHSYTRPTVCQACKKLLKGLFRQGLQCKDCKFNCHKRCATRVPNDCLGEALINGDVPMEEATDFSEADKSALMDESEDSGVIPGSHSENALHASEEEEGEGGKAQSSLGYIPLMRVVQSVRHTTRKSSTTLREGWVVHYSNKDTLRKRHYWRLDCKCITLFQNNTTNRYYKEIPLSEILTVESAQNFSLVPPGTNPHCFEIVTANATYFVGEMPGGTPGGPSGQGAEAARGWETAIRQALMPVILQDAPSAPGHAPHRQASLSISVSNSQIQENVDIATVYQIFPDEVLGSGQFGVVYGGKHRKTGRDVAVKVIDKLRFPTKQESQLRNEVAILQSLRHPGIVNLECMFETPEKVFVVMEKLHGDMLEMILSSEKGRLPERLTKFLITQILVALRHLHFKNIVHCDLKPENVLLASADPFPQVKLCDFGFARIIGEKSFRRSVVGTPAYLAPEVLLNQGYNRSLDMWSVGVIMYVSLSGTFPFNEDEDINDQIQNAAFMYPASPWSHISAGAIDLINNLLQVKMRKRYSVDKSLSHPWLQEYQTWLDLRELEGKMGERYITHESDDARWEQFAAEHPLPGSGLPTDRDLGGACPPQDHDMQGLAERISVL
Description: Inhibition of PKD2 at 30 uM by microfluidic mobility shift assay. In short, it runs like this:
as §1

Experiment [5] concerns the target T2, Aurora kinase A (Homo sapiens) (UniProt O14965).
T2 sequence (whole entry): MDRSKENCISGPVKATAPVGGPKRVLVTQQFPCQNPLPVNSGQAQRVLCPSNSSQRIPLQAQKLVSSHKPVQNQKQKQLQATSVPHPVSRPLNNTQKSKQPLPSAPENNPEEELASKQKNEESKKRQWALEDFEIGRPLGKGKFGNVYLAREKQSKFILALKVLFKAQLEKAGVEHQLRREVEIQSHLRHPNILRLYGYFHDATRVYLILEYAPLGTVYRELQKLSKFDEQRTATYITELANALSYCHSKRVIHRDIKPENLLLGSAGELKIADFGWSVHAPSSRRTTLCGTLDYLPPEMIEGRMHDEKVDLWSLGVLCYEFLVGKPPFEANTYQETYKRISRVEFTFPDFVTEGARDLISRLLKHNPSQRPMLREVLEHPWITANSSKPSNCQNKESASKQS
The experiment can be described thus: Inhibition of AurA at 30 uM by microfluidic mobility shift assay. In outline:
as §1

Experiment [6] addresses Ribosomal protein S6 kinase alpha-1 (Homo sapiens) (UniProt Q15418). The experiment can be described thus: Inhibition of RSK1 at 30 uM by microfluidic mobility shift assay. In short, it runs like this: as §1
In experiment [7] the target is Glycogen synthase kinase-3 beta (Homo sapiens) (UniProt P49841). Description: Inhibition of GSK3B at 30 uM by microfluidic mobility shift assay. In outline: as §1
The target of experiment [8] is MAP kinase-activated protein kinase 2 (Homo sapiens, UniProt P49137). Description: Inhibition of MAPKAPK2 at 30 uM by microfluidic mobility shift assay. In outline: as §1
Chain of MAP kinase-activated protein kinase 2 (P49137 whole entry, looked up): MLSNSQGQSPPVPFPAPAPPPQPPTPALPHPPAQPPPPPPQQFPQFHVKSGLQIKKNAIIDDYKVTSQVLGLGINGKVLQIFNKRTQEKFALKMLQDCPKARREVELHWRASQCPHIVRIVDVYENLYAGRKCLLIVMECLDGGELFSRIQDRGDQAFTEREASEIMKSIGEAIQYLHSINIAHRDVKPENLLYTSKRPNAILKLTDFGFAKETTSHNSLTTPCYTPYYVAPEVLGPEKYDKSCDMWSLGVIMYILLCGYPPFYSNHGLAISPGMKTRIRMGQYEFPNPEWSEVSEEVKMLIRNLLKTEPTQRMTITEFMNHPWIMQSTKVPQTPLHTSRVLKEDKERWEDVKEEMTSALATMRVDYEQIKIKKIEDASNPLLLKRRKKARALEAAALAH
Experiment [9] addresses Tyrosine-protein kinase Fyn (Homo sapiens, UniProt P06241). Description: Inhibition of FYN at 30 uM by microfluidic mobility shift assay. In outline:
as §1

Experiment [10] has as its target Proto-oncogene tyrosine-protein kinase Src (Homo sapiens, UniProt P12931). The experiment can be described thus: Inhibition of SRC at 30 uM by microfluidic mobility shift assay. In outline:
as §1

For experiment [11], the target named is Insulin receptor (Homo sapiens) (UniProt P06213). The experiment can be described thus: Inhibition of INSR at 30 uM by microfluidic mobility shift assay. In outline: as §1
Experiment [12] addresses Mitogen-activated protein kinase 14 (Homo sapiens, UniProt Q16539). The experiment can be described thus: Inhibition of p38alpha at 30 uM by microfluidic mobility shift assay. In outline:
as §1

For experiment [13], the target named is Tyrosine-protein kinase Lyn (Homo sapiens, UniProt P07948). The experiment can be described thus: Inhibition of LYN at 30 uM by microfluidic mobility shift assay. In short, it runs like this:
as §1

Experiment [14] deals with RAC-alpha serine/threonine-protein kinase (Homo sapiens) (UniProt P31749). Description: Inhibition of AKT1 at 30 uM by microfluidic mobility shift assay. In short, it runs like this:
as §1

In experiment [15] the target is T3, Serine/threonine-protein kinase Chk1 (Homo sapiens) (UniProt O14757).
T3 sequence (whole entry): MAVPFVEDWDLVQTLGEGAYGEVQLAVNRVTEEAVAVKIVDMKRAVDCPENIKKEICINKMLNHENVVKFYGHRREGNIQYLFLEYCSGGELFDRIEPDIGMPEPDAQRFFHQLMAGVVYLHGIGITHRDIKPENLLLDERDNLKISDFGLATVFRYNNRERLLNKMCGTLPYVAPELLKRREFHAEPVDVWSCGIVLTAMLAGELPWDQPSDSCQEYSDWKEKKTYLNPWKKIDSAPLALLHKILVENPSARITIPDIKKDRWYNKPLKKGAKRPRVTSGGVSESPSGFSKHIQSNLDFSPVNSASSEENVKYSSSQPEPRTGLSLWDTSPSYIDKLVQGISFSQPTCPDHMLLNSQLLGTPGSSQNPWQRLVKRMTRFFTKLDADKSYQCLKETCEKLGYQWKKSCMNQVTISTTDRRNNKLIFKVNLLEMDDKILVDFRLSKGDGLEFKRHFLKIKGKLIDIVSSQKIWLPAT
The experiment can be described thus: Inhibition of CHK1 at 30 uM by microfluidic mobility shift assay. In short, it runs like this: as §1

Experiment [16] deals with Tyrosine-protein kinase Lck (Homo sapiens, UniProt P06239). The experiment can be described thus: Inhibition of LCK at 30 uM by microfluidic mobility shift assay. In outline: as §1
Chain of Tyrosine-protein kinase Lck (P06239 2-509 limits assumed): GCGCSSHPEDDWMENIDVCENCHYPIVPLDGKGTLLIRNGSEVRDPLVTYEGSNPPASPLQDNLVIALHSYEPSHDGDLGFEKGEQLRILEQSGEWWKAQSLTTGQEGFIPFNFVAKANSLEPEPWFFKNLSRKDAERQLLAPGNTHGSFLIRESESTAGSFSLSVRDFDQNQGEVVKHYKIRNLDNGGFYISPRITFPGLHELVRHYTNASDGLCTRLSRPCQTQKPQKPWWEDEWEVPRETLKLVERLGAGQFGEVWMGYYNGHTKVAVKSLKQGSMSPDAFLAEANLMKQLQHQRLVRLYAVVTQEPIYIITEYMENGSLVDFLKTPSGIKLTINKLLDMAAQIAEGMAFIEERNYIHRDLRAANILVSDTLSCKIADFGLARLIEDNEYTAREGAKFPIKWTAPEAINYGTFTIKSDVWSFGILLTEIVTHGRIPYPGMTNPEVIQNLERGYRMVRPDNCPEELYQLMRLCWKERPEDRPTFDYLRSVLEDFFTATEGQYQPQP
Experiment [17] is described as follows: Inhibition of PKA at 30 uM by microfluidic mobility shift assay. In outline:
as §1

Experiment [18] concerns the target Mitogen-activated protein kinase 3 (Homo sapiens) (UniProt P27361). Description: Inhibition of ERK1 at 30 uM by microfluidic mobility shift assay. In short, it runs like this:
as §1

Chain of Tyrosine-protein kinase Lyn (P07948 2-512 limits assumed): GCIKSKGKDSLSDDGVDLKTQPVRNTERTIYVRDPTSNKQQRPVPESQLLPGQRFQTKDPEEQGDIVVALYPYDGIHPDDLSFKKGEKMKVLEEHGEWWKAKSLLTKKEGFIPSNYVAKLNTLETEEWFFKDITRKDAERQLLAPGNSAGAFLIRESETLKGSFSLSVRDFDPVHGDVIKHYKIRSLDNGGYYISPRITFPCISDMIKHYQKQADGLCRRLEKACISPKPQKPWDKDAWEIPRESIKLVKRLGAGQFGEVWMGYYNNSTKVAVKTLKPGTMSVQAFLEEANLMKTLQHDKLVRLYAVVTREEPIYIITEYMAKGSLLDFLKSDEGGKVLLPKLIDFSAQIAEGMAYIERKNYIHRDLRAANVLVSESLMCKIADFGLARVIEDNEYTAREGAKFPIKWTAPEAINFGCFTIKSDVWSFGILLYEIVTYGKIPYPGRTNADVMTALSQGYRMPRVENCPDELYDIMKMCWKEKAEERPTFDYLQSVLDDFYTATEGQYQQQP
Chain of RAC-alpha serine/threonine-protein kinase (Homo sapiens) (P31749 whole entry): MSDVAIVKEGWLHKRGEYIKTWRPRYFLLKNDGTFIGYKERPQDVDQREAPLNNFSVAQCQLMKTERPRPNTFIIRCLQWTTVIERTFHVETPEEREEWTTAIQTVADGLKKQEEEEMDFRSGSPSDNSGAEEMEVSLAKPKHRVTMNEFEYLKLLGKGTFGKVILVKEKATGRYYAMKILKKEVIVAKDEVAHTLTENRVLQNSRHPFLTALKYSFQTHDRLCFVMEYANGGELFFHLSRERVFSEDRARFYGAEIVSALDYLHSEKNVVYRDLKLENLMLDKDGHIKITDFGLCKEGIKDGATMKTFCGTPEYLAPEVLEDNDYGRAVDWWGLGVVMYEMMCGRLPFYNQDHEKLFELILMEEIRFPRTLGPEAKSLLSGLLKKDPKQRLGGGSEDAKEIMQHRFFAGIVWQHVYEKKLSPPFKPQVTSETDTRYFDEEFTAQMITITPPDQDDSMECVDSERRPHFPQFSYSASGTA
Chain of Mitogen-activated protein kinase 3 (Homo sapiens) (P27361 whole entry): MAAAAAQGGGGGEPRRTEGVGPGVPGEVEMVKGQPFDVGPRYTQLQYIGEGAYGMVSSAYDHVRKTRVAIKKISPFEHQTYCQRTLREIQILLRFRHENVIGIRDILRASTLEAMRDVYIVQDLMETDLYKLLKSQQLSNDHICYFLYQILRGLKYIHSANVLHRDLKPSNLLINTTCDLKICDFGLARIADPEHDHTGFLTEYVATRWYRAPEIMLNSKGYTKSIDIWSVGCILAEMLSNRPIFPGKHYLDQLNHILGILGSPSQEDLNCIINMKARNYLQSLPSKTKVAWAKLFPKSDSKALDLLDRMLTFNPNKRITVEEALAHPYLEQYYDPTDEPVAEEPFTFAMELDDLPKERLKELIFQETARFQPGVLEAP
Chain of Proto-oncogene tyrosine-protein kinase Src (P12931 2-536 limits assumed): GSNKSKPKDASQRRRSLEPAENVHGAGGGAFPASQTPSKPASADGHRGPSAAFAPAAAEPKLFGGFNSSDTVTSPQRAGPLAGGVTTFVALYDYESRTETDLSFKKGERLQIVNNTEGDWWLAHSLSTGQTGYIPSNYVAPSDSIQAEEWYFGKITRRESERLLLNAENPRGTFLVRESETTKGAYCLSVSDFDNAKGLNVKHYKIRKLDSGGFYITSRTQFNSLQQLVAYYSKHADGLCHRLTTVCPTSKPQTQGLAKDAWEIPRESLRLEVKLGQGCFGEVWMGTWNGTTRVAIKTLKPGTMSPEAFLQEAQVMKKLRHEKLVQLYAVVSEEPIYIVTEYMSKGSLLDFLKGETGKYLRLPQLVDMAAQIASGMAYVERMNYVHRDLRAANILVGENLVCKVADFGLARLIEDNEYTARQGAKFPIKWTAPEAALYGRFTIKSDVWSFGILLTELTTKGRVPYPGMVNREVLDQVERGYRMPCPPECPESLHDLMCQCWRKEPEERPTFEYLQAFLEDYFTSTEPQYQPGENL
Chain of Ribosomal protein S6 kinase alpha-1 (Homo sapiens) (Q15418 whole entry): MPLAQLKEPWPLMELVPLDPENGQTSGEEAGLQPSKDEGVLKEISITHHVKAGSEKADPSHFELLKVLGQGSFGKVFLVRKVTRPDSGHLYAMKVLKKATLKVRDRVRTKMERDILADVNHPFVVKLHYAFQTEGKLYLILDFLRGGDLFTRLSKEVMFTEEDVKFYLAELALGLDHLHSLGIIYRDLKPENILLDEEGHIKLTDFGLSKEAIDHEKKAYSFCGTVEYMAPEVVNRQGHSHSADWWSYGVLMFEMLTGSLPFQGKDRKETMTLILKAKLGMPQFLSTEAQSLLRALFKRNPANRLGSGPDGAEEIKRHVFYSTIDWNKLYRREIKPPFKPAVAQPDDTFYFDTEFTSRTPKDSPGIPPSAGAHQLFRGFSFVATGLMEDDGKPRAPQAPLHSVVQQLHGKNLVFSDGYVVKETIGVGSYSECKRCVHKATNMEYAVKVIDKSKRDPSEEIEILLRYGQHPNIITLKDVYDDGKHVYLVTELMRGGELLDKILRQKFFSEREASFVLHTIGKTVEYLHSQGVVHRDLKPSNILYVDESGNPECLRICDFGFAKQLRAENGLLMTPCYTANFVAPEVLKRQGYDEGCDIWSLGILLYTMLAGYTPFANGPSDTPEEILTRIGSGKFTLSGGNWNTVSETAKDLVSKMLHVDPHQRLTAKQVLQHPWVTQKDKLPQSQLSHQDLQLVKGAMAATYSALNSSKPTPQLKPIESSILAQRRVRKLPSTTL

Turning to `Nc1n[nH]c2cc(-c3ccncc3)[nH]c(=O)c12`, the inhibition in experiment [1] was 28%; in experiment [2], 38%; in experiment [3], 4%; in [4], 29%; in experiment [5], 43%; in experiment [6] it was 22%. For the same molecule, the inhibition in experiment [7] stood at 95%; in [8], 37%; in experiment [9], 28%; in experiment [10], 46%; in experiment [11], 9%; in [12] it was 1%. Further, the inhibition in experiment [13] turned out to be 39%; in [14], 2%; in experiment [15], 21%; in experiment [16], 37%; in [17], 55%; in [18], 57%.

`Nc1c2c(=O)[nH]c(-c3ccccc3)cc2nn1-c1ccccn1`: the inhibition in [1] was 33%; in experiment [2], 0%; in experiment [3], 0%; in [4], 16%; in experiment [5], 37%; in experiment [6] it was 5%. The inhibition is 41% in experiment [7]; 6% in experiment [8]; 41% in experiment [9]; 37% in experiment [10]; 5% in experiment [11]; 7% in experiment [12]. Besides, the inhibition in experiment [13] was 40%; in experiment [14], 10%; in experiment [15], 2%; in experiment [16] it was 15%; in experiment [17], -3%; in experiment [18] it was 2%.

On to `CN1CCN(c2ccc(-c3cc4nn(-c5ccccc5)c(N)c4c(=O)[nH]3)cc2)CC1`, for which the inhibition in experiment [1] amounted to 99%; in experiment [2] it was 7%; in experiment [3], 10%; in experiment [4], 15%; in [5], 66%; in experiment [6], 19%. Besides, the inhibition was 12% in experiment [7]; 4% in [8]; 99% in [9]; 99% in experiment [10]; 8% in experiment [11]; 85% in experiment [12]. In addition, the inhibition in experiment [13] is 100%; in experiment [14], 3%; in experiment [15], 52%; in experiment [16], 100%; in [17], 2%; in experiment [18], 0%.

For `COCCNc1nc(-c2ccccc2)cc2c1c(N)nn2C`, the inhibition in [1] is -7%; in experiment [2], 0%; in experiment [3], -1%; in experiment [4], 1%; in experiment [5], 10%; in experiment [6], -3%. The inhibition came out at 3% in [7]; 2% in experiment [8]; 0% in experiment [9]; 3% in experiment [10]; 1% in [11]; 2% in [12]. The inhibition in [13] is 4%; in experiment [14], 8%; in experiment [15], 7%; in experiment [16], 9%; in experiment [17], -3%; in [18] it was 3%.

With `CC(=O)Nc1nn(C)c2cc(-c3ccccc3)[nH]c(=O)c12`, the inhibition amounted to 10% in experiment [1]; 2% in experiment [2]; 40% in [3]; 9% in experiment [4]; 2% in experiment [5]; 4% in [6]. Besides, the inhibition is 17% in experiment [7]; 9% in experiment [8]; 21% in [9]; 12% in experiment [10]; 5% in [11]; 5% in [12]. Besides, the inhibition was 13% in experiment [13]; -9% in experiment [14]; 4% in [15]; 8% in experiment [16]; -2% in experiment [17]; 3% in [18].

As for `Nc1n[nH]c2cc(-c3cccnc3)[nH]c(=O)c12`, the inhibition in experiment [1] was 37%; in experiment [2], 14%; in experiment [3], 8%; in experiment [4], 26%; in experiment [5], 42%; in [6], 11%. Moreover, the inhibition came to 71% in [7]; 40% in experiment [8]; 24% in experiment [9]; 46% in [10]; 7% in [11]; 3% in experiment [12]. Moreover, the inhibition in [13] turned out to be 39%; in experiment [14] it was 7%; in [15], 9%; in experiment [16] it was 34%; in experiment [17] it was 35%; in experiment [18], 19%.

Regarding `CN1CCN(c2ccc(-c3cc4[nH]nc(N)c4c(=O)[nH]3)cc2)CC1`, the inhibition in experiment [1] is 86%; in experiment [2] it was -2%; in experiment [3] it was 6%; in experiment [4] it was 15%; in [5] it was 51%; in experiment [6], 26%. The inhibition is 42% in experiment [7]; 55% in experiment [8]; 76% in experiment [9]; 85% in [10]; 17% in experiment [11]; 7% in [12]. The inhibition worked out at 76% in experiment [13]; 9% in experiment [14]; 54% in experiment [15]; 74% in experiment [16]; 98% in experiment [17]; 4% in [18].

The values are drawn from ChEMBL document CHEMBL1811853, “Design and evaluation of 3-aminopyrazolopyridinone kinase inhibitors inspired by the natural product indirubin” (Bioorg Med Chem, 2011).
